Assay results taken from article PMC12062462 (Nature Communications, 2025).

How the values were obtained:
[1] = tested on: RIPK3-mediated apoptosis; details: cited from earlier work
[2] = tested on: L929 RIPK3-/- + RIPK3 K51A cells; assay: Cell viability assay with or without zVAD, L929 RIPK3-/- + RIPK3 K51A; format: cell-based, mouse; details: 1.6 μM, without zVAD
In short: (§1)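 L929 cells were grown in MEM with 10% FBS. RIPK3 was knocked out by CRISPR/Cas9 (sgRNA against mouse RIPK3), and knockout was confirmed by sequencing and immunoblot. Knockout lines with or without re-expressed RIPK3 K51A or K51A/R69H were seeded at 10,000–20,000 cells/well and left to attach for 24 h. Cells were exposed to test compound alone or with zVAD for 18–20 h. Viability was read by CCK-8 (1–2 h, 37 °C, A450). Three experiments in triplicate; CC50 by nonlinear regression.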

[3] = target: RIPK3-RIPK1 interaction (Mus musculus, UniProt Q9QZL0); assay: RIPK1 immunoprecipitation; format: cell-based; details: L929, 10 µM, 5 hours
Sequence of RIPK3-RIPK1 interaction (Q9QZL0 whole entry): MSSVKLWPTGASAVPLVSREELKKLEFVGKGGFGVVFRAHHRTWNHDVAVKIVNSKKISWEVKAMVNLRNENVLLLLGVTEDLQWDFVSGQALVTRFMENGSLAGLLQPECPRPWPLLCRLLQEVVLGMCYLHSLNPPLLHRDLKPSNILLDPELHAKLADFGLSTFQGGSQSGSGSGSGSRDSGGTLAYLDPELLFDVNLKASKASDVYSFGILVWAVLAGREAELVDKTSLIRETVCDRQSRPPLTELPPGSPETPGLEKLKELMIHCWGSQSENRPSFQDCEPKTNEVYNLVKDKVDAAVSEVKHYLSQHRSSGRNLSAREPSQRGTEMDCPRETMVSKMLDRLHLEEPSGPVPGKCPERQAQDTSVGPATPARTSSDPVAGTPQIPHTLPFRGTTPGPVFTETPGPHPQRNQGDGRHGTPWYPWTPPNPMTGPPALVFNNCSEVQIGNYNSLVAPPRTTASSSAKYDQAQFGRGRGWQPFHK
In short: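 Lysates were cleared at 17,000 g for 15 min at 4 °C, and an input sample was kept. Lysate was incubated with anti-RIPK1 antibody on protein A/G magnetic beads for 2 h at 4 °C. Co-precipitated RIPK3 was detected by Western blot. Normalized quantification came from three independent experiments.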

[4] = tested on: caspase 3 and caspase 8 cleavage in L929 cells; assay: Western blot of caspase 3 and caspase 8 cleavage in L929 cells; format: cell-based, mouse; details: L929, 3 hours
In short: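 L929 cells in 12-well plates at about 80% confluency were exposed for 3 h to test compound, DMSO or medium, each with 10 µM zVAD. Cells were lysed at room temperature in a Triton X-100/Tris-based 1× SDS sample buffer and boiled 10 min. Proteins were run on 15% SDS-PAGE and blotted to PVDF. Membranes were blocked in 5% milk and probed for caspase 3 and caspase 8 cleavage overnight at 4 °C. Three independent experiments.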

[5] = tested on: panel of 291 kinases; details: 1 µM, overlapping panel of 272 kinases; ref 30 (Mandal et al., 2014); cited from earlier work
[6] = target: mRIPK3^KD R69H (Mus musculus, UniProt Q9QZL0, C111A/R69H); assay: Size-exclusion chromatography; details: protein 10 mg/mL, compound 1 mM
Sequence of mRIPK3^KD R69H (Q9QZL0 1-313 R69H/C111A): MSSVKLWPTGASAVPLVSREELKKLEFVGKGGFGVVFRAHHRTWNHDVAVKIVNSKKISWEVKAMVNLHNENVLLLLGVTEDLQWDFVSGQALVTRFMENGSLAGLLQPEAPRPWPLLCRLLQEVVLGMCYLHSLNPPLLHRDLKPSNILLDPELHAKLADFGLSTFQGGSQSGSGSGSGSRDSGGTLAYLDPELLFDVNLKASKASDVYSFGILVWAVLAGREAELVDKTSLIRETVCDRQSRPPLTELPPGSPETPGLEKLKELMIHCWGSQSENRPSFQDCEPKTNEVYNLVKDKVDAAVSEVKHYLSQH
In short: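 Mouse RIPK3 kinase domain 1-313 (C111A/R69H, C-terminal 10×His) was expressed in Sf-9 cells by baculovirus, with 10 µM test compound or DMSO added to the lysate. Ni-NTA eluate was concentrated to 10 mg/mL, incubated with 1 mM compound and centrifuged at 17,000 g for 15 min. It was then run on Superdex 200 Increase 10/300 in 25 mM Tris pH 8.0, 150 mM NaCl, 5 mM DTT plus 10 µM compound. Three independent runs.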

[7] = tested on: L929 cells (TNF-α-induced necroptosis); assay: Necroptosis induction and inhibition assay in L929; format: cell-based, mouse; details: Mus musculus, L929, read-out: EC50^L929 against TNF-α-induced necroptosis, mouse TNF-α (20 ng/mL) and zVAD (10 μM), CCK-8
[8] = tested on: HT29 cells (TNF-α-induced necroptosis); assay: Necroptosis induction and inhibition assay in HT29; format: cell-based, human; details: Homo sapiens, HT-29, read-out: EC50^HT29 against TNF-α-induced necroptosis, zVAD (20 μM), human TNF-α (40 ng/mL), Smac mimetic SM-164 (100 nM), CCK-8
[9] = tested on: L929 RIPK3-/- + RIPK3 K51A/R69H cells; assay: Cell viability assay with or without zVAD, L929 RIPK3-/- + RIPK3 K51A/R69H; format: cell-based, mouse
In short: as §1

[10] = tested on: caspase 3 activity in L929 cell lysates; assay: Caspase 3 activity in L929 cell lysates; format: cell-based, mouse
In short: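 L929 cells were cultured 12 h in 12-well plates, then exposed to test compound or DMSO for 0, 1, 2, 3 or 4 h. Protein was measured by BCA. Lysate was incubated with Ac-DEVD-pNA overnight at 37 °C and read at A405 minus blank. Three experiments, each in triplicate.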

Row | elution position of mRIPK3^KD R69H in complex with inhibitor [6] | concentration at which caspase 3 is activated [10] [µM] | Molecule | concentration triggering RIPK3-mediated apoptosis relative to EC50 [1] | viability of cells expressing the ATPase-inactive RIPK3 K51A mutant [2] | interaction between RIPK3 and RIPK1 (co-immunoprecipitation) [3] | activation of the apoptotic pathway: cleavage of caspase 8 and caspase 3 (Western blot) [4] | number of kinases inhibited by >65% [5] [kinases] | EC50 [7] [µM] | EC50 [8] [µM] | apoptosis in cells expressing RIPK3 K51A and R69H double mutation [9]
1 |  |  | GSK'840 | approximately twice their EC50 values |  |  |  |  |  |  | 
2 | aligns with a monomer | 5 | CC(C)S(=O)(=O)c1ccc2nccc(Nc3ccc4scnc4c3)c2c1 [GSK'872, reference compound] |  | significantly reduces the viability | enhances the interaction between RIPK3 and RIPK1 | cleavage of caspase 8 and caspase 3 | 13 | 3.6 | 7.9 | does not cause such apoptosis
